Data published in ChEMBL document CHEMBL2331168, “Anticonvulsant evaluation of aminoalkanol derivatives of 2- and 4-methylxanthone” (Bioorg Med Chem, 2013).
The source made the active and inactive calls.

Experiments:
[1] = system: Rattus norvegicus; assay: Anticonvulsant activity in Sprague-Dawley rat assessed as protection against maximal electroshock-induced seizures at 30 mg/kg, po after 2 hrs; type: functional, organism-based; design: dose 30 mg/kg
Procedure, shortened: (§1)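 Male Sprague-Dawley rats dosed orally at 30 mg/kg and tested at 0.25, 0.5, 1, 2 and 4 h. Seizures were induced by 60 Hz alternating current at 150 mA for 0.2 s through corneal electrodes, after a drop of 0.9% NaCl in each eye. Protection meant abolition of hindlimb tonic extension. Reported as protected/tested, usually 4 rats per time point.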

[2] = system: Mus musculus; assay: Anticonvulsant activity in albino mouse assessed as protection against maximal electroshock-induced seizures at 100 mg/kg, ip after 4 hrs; type: functional, organism-based; design: dose 100 mg/kg
Procedure, shortened: (§2)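 Male albino mice (Carworth Farms No. 1) were given the compound ip as a suspension in 0.5% methylcellulose at 3–300 mg/kg. MES testing was at 0.5 and 4 h, sometimes also at 0.25 and 1 h. Current was 60 Hz, 50 mA, 0.2 s via corneal electrodes, with saline eye drops. Protection meant no hindlimb tonic extension, scored as protected/tested.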

[3] = system: Mus musculus; assay: Anticonvulsant activity in albino mouse assessed as protection against subcutaneous pentetrazole-induced seizures at 30 mg/kg, ip after 0.5 hrs; type: functional, organism-based; design: dose 30 mg/kg
Procedure, shortened: (§3)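 Male albino mice (Carworth Farms No. 1) received compound ip in 0.5% methylcellulose, then pentetrazole 85 mg/kg sc in 0.9% NaCl at 0.5 or 4 h. Mice were watched for at least 30 min. Protection meant no threshold seizure, defined as a single clonic spasm lasting at least 5 s. Scored as protected/tested.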

[4] = system: Rattus norvegicus; assay: Neurotoxicity in Sprague-Dawley rat assessed as minimal motor impairment at 30 mg/kg, po after 1 hr by rotorod test; conditions: in vivo
[5] = system: Mus musculus; assay: Anticonvulsant activity in albino mouse assessed as protection against maximal electroshock-induced seizures at 30 mg/kg, ip after 4 hrs; type: functional, organism-based; design: dose 30 mg/kg; procedure, shortened: as §2
[6] = system: Mus musculus; assay: Neurotoxicity in albino mouse assessed as minimal motor impairment at 300 mg/kg, ip after 0.5 hrs by rotorod test; type: toxicity, organism-based; design: dose 300 mg/kg, route intraperitoneal; conditions: in vivo
Procedure, shortened: (§4)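 Male albino mice (Carworth Farms No. 1) were dosed ip with suspensions in 0.5% methylcellulose and put on a 1 in. knurled rod rotating at 6 rpm at set times after dosing. Neurotoxicity meant failure to stay on the rod for at least 1 min in each of three trials. Scored as impaired/tested.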

[7] = system: Rattus norvegicus; assay: Anticonvulsant activity in Sprague-Dawley rat assessed as protection against maximal electroshock-induced seizures at 30 mg/kg, po after 1 hr; type: functional, organism-based; design: dose 30 mg/kg; procedure, shortened: as §1
[8] = system: Mus musculus; assay: Neurotoxicity in albino mouse assessed as minimal motor impairment at 100 mg/kg, ip after 4 hrs by rotorod test; type: toxicity, organism-based; design: dose 100 mg/kg, route intraperitoneal; conditions: in vivo; procedure, shortened: as §4
[9] = system: Mus musculus; assay: Neurotoxicity in albino mouse assessed as minimal motor impairment at 30 mg/kg, ip after 0.5 hrs by rotorod test; type: toxicity, organism-based; design: dose 30 mg/kg, route intraperitoneal; conditions: in vivo; procedure, shortened: as §4
[10] = system: Rattus norvegicus; assay: Neurotoxicity in Sprague-Dawley rat assessed as minimal motor impairment at 30 mg/kg, po after 0.5 hrs by rotorod test; conditions: in vivo
[11] = system: Rattus norvegicus; assay: Neurotoxicity in Sprague-Dawley rat assessed as minimal motor impairment at 30 mg/kg, po after 2 hrs by rotorod test; conditions: in vivo
[12] = system: Mus musculus; assay: Neurotoxicity in albino mouse assessed as minimal motor impairment at 30 mg/kg, ip after 4 hrs by rotorod test; type: toxicity, organism-based; design: dose 30 mg/kg, route intraperitoneal; conditions: in vivo; procedure, shortened: as §4
[13] = system: Rattus norvegicus; assay: Anticonvulsant activity in Sprague-Dawley rat assessed as protection against maximal electroshock-induced seizures at 30 mg/kg, po after 0.25 hrs; type: functional, organism-based; design: dose 30 mg/kg; procedure, shortened: as §1
[14] = system: Rattus norvegicus; assay: Neurotoxicity in Sprague-Dawley rat assessed as minimal motor impairment at 30 mg/kg, po after 0.25 hrs by rotorod test; conditions: in vivo
[15] = system: Mus musculus; assay: Anticonvulsant activity in albino mouse assessed as protection against subcutaneous pentetrazole-induced seizures at 30 mg/kg, ip after 4 hrs; type: functional, organism-based; design: dose 30 mg/kg; procedure, shortened: as §3
[16] = system: Mus musculus; assay: Anticonvulsant activity in albino mouse assessed as protection against subcutaneous pentetrazole-induced seizures at 100 mg/kg, ip after 0.5 hrs; type: functional, organism-based; design: dose 100 mg/kg; procedure, shortened: as §3
[17] = system: Mus musculus; assay: Anticonvulsant activity in albino mouse assessed as protection against maximal electroshock-induced seizures at 30 mg/kg, ip after 0.5 hrs; type: functional, organism-based; design: dose 30 mg/kg; procedure, shortened: as §2
[18] = system: Rattus norvegicus; assay: Neurotoxicity in Sprague-Dawley rat assessed as minimal motor impairment at 30 mg/kg, po after 4 hrs by rotorod test; conditions: in vivo
[19] = system: Mus musculus; assay: Anticonvulsant activity in albino mouse assessed as protection against subcutaneous pentetrazole-induced seizures at 300 mg/kg, ip after 0.5 hrs; type: functional, organism-based; design: dose 300 mg/kg; procedure, shortened: as §3
[20] = system: Mus musculus; assay: Neurotoxicity in albino mouse assessed as minimal motor impairment at 300 mg/kg, ip after 4 hrs by rotorod test; type: toxicity, organism-based; design: dose 300 mg/kg, route intraperitoneal; conditions: in vivo; procedure, shortened: as §4
[21] = system: Mus musculus; assay: Anticonvulsant activity in albino mouse assessed as protection against maximal electroshock-induced seizures at 100 mg/kg, ip after 0.5 hrs; type: functional, organism-based; design: dose 100 mg/kg; procedure, shortened: as §2
[22] = system: Mus musculus; assay: Anticonvulsant activity in albino mouse assessed as protection against subcutaneous pentetrazole-induced seizures at 300 mg/kg, ip after 4 hrs; type: functional, organism-based; design: dose 300 mg/kg; procedure, shortened: as §3
[23] = system: Mus musculus; assay: Anticonvulsant activity in albino mouse assessed as protection against maximal electroshock-induced seizures at 300 mg/kg, ip after 0.5 hrs; type: functional, organism-based; design: dose 300 mg/kg; procedure, shortened: as §2
[24] = system: Mus musculus; assay: Anticonvulsant activity in albino mouse assessed as protection against maximal electroshock-induced seizures at 100 mg/kg, ip after 1 hr; type: functional, organism-based; design: dose 100 mg/kg; procedure, shortened: as §2
[25] = system: Mus musculus; assay: Anticonvulsant activity in albino mouse assessed as protection against maximal electroshock-induced seizures at 300 mg/kg, ip after 4 hrs; type: functional, organism-based; design: dose 300 mg/kg; procedure, shortened: as §2
[26] = system: Mus musculus; assay: Anticonvulsant activity in albino mouse assessed as protection against subcutaneous pentetrazole-induced seizures at 100 mg/kg, ip after 4 hrs; type: functional, organism-based; design: dose 100 mg/kg; procedure, shortened: as §3
[27] = system: Mus musculus; assay: Neurotoxicity in albino mouse assessed as minimal motor impairment at 100 mg/kg, ip after 0.25 hrs by rotorod test; type: toxicity, organism-based; design: dose 100 mg/kg, route intraperitoneal; conditions: in vivo; procedure, shortened: as §4
[28] = system: Rattus norvegicus; assay: Anticonvulsant activity in Sprague-Dawley rat assessed as protection against maximal electroshock-induced seizures at 30 mg/kg, po after 4 hrs; type: functional, organism-based; design: dose 30 mg/kg; procedure, shortened: as §1
[29] = system: Rattus norvegicus; assay: Anticonvulsant activity in Sprague-Dawley rat assessed as protection against maximal electroshock-induced seizures at 30 mg/kg, po after 0.5 hrs; type: functional, organism-based; design: dose 30 mg/kg; procedure, shortened: as §1
[30] = system: Mus musculus; assay: Neurotoxicity in albino mouse assessed as minimal motor impairment at 100 mg/kg, ip after 0.5 hrs by rotorod test; type: toxicity, organism-based; design: dose 100 mg/kg, route intraperitoneal; conditions: in vivo; procedure, shortened: as §4

| Compound | Activity [2] | Activity [3] | Activity [4] | Activity [5] | Activity [8] | Activity [9] | Activity [10] | Activity [11] | Activity [12] | Activity [13] | Activity [14] | Activity [15] | Activity [16] | Activity [17] | Activity [18] | Activity [19] | Activity [20] | Activity [23] | Activity [25] | Activity [26] | also measured |
| --- | --- | --- | --- | --- | --- | --- | --- | --- | --- | --- | --- | --- | --- | --- | --- | --- | --- | --- | --- | --- | --- |
| COc1ccc2c(=O)c3cccc(CNC(C)CO)c3oc2c1.Cl (racemic) | inactive | inactive | Non-toxic | inactive | Toxic | Non-toxic | Non-toxic | Non-toxic | Non-toxic | inactive | Non-toxic | inactive | inactive | inactive | Non-toxic |  |  |  |  |  | Activity [1]: inactive; Activity [6]: Toxic; Activity [7]: inactive |
| CC(C)(CO)NCc1ccc2oc3ccc(Cl)cc3c(=O)c2c1 | inactive | inactive |  | inactive | Non-toxic | Non-toxic |  |  |  |  |  | inactive | inactive | inactive |  | inactive | Non-toxic | Active | Active | inactive | Activity [21]: inactive; Activity [22]: inactive; Activity [24]: inactive; Activity [27]: Non-toxic |
| CN(Cc1ccc2oc3ccc(Cl)cc3c(=O)c2c1)C(C)(C)CO |  | inactive | Non-toxic | inactive | Non-toxic |  | Non-toxic | Non-toxic | Non-toxic | inactive | Non-toxic | inactive | inactive | inactive | Non-toxic | inactive | Non-toxic | Active | Active | inactive | Activity [1]: inactive; Activity [28]: inactive; Activity [22]: inactive; Activity [7]: inactive; Activity [29]: inactive |
| CC[C@@H](CO)NCc1cccc2c(=O)c3ccc(OC)cc3oc12 |  | inactive | Non-toxic | inactive |  |  | Non-toxic | Non-toxic | Non-toxic | inactive | Non-toxic | inactive | inactive | inactive | Non-toxic | inactive |  | Active | Active | inactive | Activity [28]: inactive; Activity [6]: Toxic; Activity [22]: inactive |
| COc1ccc2c(=O)c3cccc(CN[C@H](C)CO)c3oc2c1 | inactive | inactive |  | inactive | Non-toxic | Non-toxic |  | Non-toxic | Non-toxic | inactive | Non-toxic | inactive | inactive | inactive |  | inactive | Toxic | Active | Active | inactive | Activity [28]: inactive; Activity [21]: inactive; Activity [6]: Toxic; Activity [7]: inactive |
| COc1ccc2c(=O)c3cccc(CN[C@@H](C)CO)c3oc2c1 | inactive | inactive | Non-toxic | inactive | Non-toxic | Non-toxic | Non-toxic | Non-toxic | Non-toxic | inactive | Non-toxic | inactive | inactive | inactive | Non-toxic | inactive | Non-toxic | inactive | Active | inactive | Activity [1]: inactive; Activity [28]: inactive; Activity [22]: inactive; Activity [29]: inactive |
| CCC(CO)NCc1cccc2c(=O)c3ccc(OC)cc3oc12 (racemic) | inactive | inactive | Non-toxic | inactive | Non-toxic | Non-toxic | Non-toxic | Non-toxic | Non-toxic | inactive | Non-toxic | inactive | inactive | inactive | Non-toxic |  | Toxic | Active |  | inactive | Activity [1]: inactive; Activity [30]: Toxic; Activity [28]: inactive; Activity [21]: Active; Activity [6]: Toxic; Activity [7]: inactive; Activity [29]: inactive |
